In ChEMBL document CHEMBL3271940, “Monoquaternary neuromuscular blocking agents based on 1-tetralone and 1-indanone” (J Med Chem, 1976):

Experiments:
Felis catus [1] = species: Felis catus; test: Neuromuscular blocking activity in cat assessed as blockade of tibialis muscle twitches; format: functional
Outline: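 The reported value is the dose that produced 50% blockade of muscle twitches, given ± standard error together with the number of determinations.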

[2] = Dissociation constant, pKa of the compound in water; format: physicochemical
Felis catus [3] = species: Felis catus; test: Neuromuscular blocking activity in cat assessed as time duration of action of blockade of tibialis muscle twitches at ED50; format: functional

C[N+](C)(C)c1cccc2c1CCC/C2=N\N.Cc1ccc(S(=O)(=O)[O-])cc1
ED50 (Felis catus [1]): > 10 µmol/kg

C[N+](C)(C)c1ccc2c(c1)CCC/C2=N\N.[I-]
pKa [2]: 2.5 | Time (Felis catus [3]): 5.2 min | ED50 (Felis catus [1]): 0.16 µmol/kg

CN(C)/N=C1\CCCc2cc([N+](C)(C)C)ccc21.[I-]
ED50 (Felis catus [1]): > 10 µmol/kg

C[N+](C)(C)c1ccc2c(c1)/C(=N/N)CCC2.[I-]
ED50 (Felis catus [1]): > 10 µmol/kg

C[N+](C)(C)c1ccc2c(c1)CC/C2=N\N.[I-]
Time (Felis catus [3]): 10 min | ED50 (Felis catus [1]): 0.44 µmol/kg

C[N+](C)(C)c1ccc2c(c1)/C(=N/N)CC2.[I-]
Time (Felis catus [3]): 17.1 min | ED50 (Felis catus [1]): 3.98 µmol/kg

C[N+](C)(C)CCOC(=O)CCC(=O)OCC[N+](C)(C)C.[Cl-].[Cl-] [SUCCINYLCHOLINE CHLORIDE]
Time (Felis catus [3]): 4.4 min | ED50 (Felis catus [1]): 0.1 µmol/kg

C[N+](C)(C)c1cccc2c1CC/C2=N\N.[I-]
ED50 (Felis catus [1]): > 10 µmol/kg
